Laboratory results as given in ChEMBL document CHEMBL5260806, “Hydrogen peroxide activated quinone methide precursors with enhanced DNA cross-linking capability and cytotoxicity towards cancer cells” (Eur J Med Chem, 2017).

Columns and labels:
[1] = Toxicity in healthy human lymphocytes assessed as reduction in cell viability at 10 uM after 24 hrs by Annexin/PI staining based fluorescence assay; conditions: lymphocyte
Procedure, shortened: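 Normal donor lymphocytes (n=2) isolated from peripheral blood by Ficoll-hypaque, in RPMI with 10% autologous plasma. Exposed to 10 µM for 24 h; % viable cells by annexin/PI binding.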

[2] = system: HL-60; experiment: Anticancer activity against human HL-60 cells assessed as cell growth inhibition at 10 uM incubated for 48 hrs by sulforhodamine B assay; assay type: functional; conditions: read-out: GI
Procedure, shortened: (§1)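 NCI-60 screen: cell lines grown in RPMI 1640 with 5% FBS and 2 mM L-glutamine, plated in 96-well plates at 5,000–40,000 cells/well depending on doubling time. Each line has one single-dose arm at 10 µM and one dose-response arm giving GI50.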

[3] = system: RPMI-8226; experiment: Anticancer activity against human RPMI-8226 cells assessed as cell growth inhibition at 10 uM incubated for 48 hrs by sulforhodamine B assay; assay type: functional; conditions: read-out: GI
Procedure, shortened: (§2)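 NCI DTP 60-cell-line screen run at National Cancer Institute. Cells grown in RPMI 1640 with 5% fetal bovine serum and 2 mM L-glutamine, seeded at 5,000–40,000 cells/well depending on doubling time. Single-dose screen at 10 µM gives growth percentage; dose-response series gives GI50.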

[4] = system: NCI-H23; experiment: Anticancer activity against human NCI-H23 cells assessed as cell growth inhibition at 10 uM incubated for 48 hrs by sulforhodamine B assay; assay type: functional; conditions: read-out: GI; procedure, shortened: as §2
[5] = system: NCI-H460; experiment: Anticancer activity against human NCI-H460 cells assessed as cell growth inhibition at 10 uM incubated for 48 hrs by sulforhodamine B assay; assay type: functional; conditions: read-out: GI; procedure, shortened: as §2
[6] = system: COLO 205; experiment: Anticancer activity against human COLO 205 cells assessed as cell growth inhibition at 10 uM incubated for 48 hrs by sulforhodamine B assay; assay type: functional; conditions: read-out: GI; procedure, shortened: as §1
[7] = system: HCC 2998; experiment: Anticancer activity against human HCC 2998 cells assessed as cell growth inhibition at 10 uM incubated for 48 hrs by sulforhodamine B assay; assay type: functional; conditions: read-out: GI; procedure, shortened: as §1
[8] = system: HCT-15; experiment: Anticancer activity against human HCT-15 cells assessed as cell growth inhibition at 10 uM incubated for 48 hrs by sulforhodamine B assay; assay type: functional; conditions: read-out: GI; procedure, shortened: as §1
[9] = system: HT-29; experiment: Anticancer activity against human HT-29 cells assessed as cell growth inhibition at 10 uM incubated for 48 hrs by sulforhodamine B assay; assay type: functional; conditions: read-out: GI; procedure, shortened: as §1
[10] = system: KM12; experiment: Anticancer activity against human KM12 cells assessed as cell growth inhibition at 10 uM incubated for 48 hrs by sulforhodamine B assay; assay type: functional; conditions: read-out: GI; procedure, shortened: as §1
[11] = system: SF-539; experiment: Anticancer activity against human SF-539 cells assessed as cell growth inhibition at 10 uM incubated for 48 hrs by sulforhodamine B assay; assay type: functional; conditions: read-out: GI; procedure, shortened: as §2
[12] = system: U-251; experiment: Anticancer activity against human U-251 cells assessed as cell growth inhibition at 10 uM incubated for 48 hrs by sulforhodamine B assay; assay type: functional; conditions: read-out: GI
[13] = system: LOX IMVI; experiment: Anticancer activity against human LOX IMVI cells assessed as cell growth inhibition at 10 uM incubated for 48 hrs by sulforhodamine B assay; assay type: functional; conditions: read-out: GI; procedure, shortened: as §1
[14] = system: SK-MEL-28; experiment: Anticancer activity against human SK-MEL-28 cells assessed as cell growth inhibition at 10 uM incubated for 48 hrs by sulforhodamine B assay; assay type: functional; conditions: read-out: GI; procedure, shortened: as §2
[15] = system: SK-MEL-5; experiment: Anticancer activity against human SK-MEL-5 cells assessed as cell growth inhibition at 10 uM incubated for 48 hrs by sulforhodamine B assay; assay type: functional; conditions: read-out: GI; procedure, shortened: as §2
[16] = system: OVCAR-5; experiment: Anticancer activity against human OVCAR-5 cells assessed as cell growth inhibition at 10 uM incubated for 48 hrs by sulforhodamine B assay; assay type: functional; conditions: read-out: GI; procedure, shortened: as §2
[17] = system: OVCAR-8; experiment: Anticancer activity against human OVCAR-8 cells assessed as cell growth inhibition at 10 uM incubated for 48 hrs by sulforhodamine B assay; assay type: functional; conditions: read-out: GI; procedure, shortened: as §2
[18] = system: HOP-62; experiment: Anticancer activity against human HOP-62 cells assessed as cell growth inhibition at 10 uM incubated for 48 hrs by sulforhodamine B assay; assay type: functional; conditions: read-out: GI; procedure, shortened: as §1
[19] = system: HOP-92; experiment: Anticancer activity against human HOP-92 cells assessed as cell growth inhibition at 10 uM incubated for 48 hrs by sulforhodamine B assay; assay type: functional; conditions: read-out: GI; procedure, shortened: as §1
[20] = system: CCRF-CEM; experiment: Anticancer activity against human CCRF-CEM cells assessed as cell growth inhibition incubated for 48 hrs by sulforhodamine B assay; assay type: functional; procedure, shortened: as §1
[21] = system: RPMI-8226; experiment: Anticancer activity against human RPMI-8226 cells assessed as cell growth inhibition incubated for 48 hrs by sulforhodamine B assay; assay type: functional; procedure, shortened: as §2
[22] = system: SR; experiment: Anticancer activity against human SR cells assessed as cell growth inhibition incubated for 48 hrs by sulforhodamine B assay; assay type: functional
[23] = system: NCI-H23; experiment: Anticancer activity against human NCI-H23 cells assessed as cell growth inhibition incubated for 48 hrs by sulforhodamine B assay; assay type: functional; procedure, shortened: as §2
[24] = system: NCI-H322M; experiment: Anticancer activity against human NCI-H322M cells assessed as cell growth inhibition incubated for 48 hrs by sulforhodamine B assay; assay type: functional; procedure, shortened: as §2
[25] = system: HCC 2998; experiment: Anticancer activity against human HCC 2998 cells assessed as cell growth inhibition incubated for 48 hrs by sulforhodamine B assay; assay type: functional; procedure, shortened: as §1
[26] = system: HCT-15; experiment: Anticancer activity against human HCT-15 cells assessed as cell growth inhibition incubated for 48 hrs by sulforhodamine B assay; assay type: functional; procedure, shortened: as §1
[27] = system: SF-268; experiment: Anticancer activity against human SF-268 cells assessed as cell growth inhibition incubated for 48 hrs by sulforhodamine B assay; assay type: functional; procedure, shortened: as §2
[28] = system: SNB-19; experiment: Anticancer activity against human SNB-19 cells assessed as cell growth inhibition incubated for 48 hrs by sulforhodamine B assay; assay type: functional
[29] = system: LOX IMVI; experiment: Anticancer activity against human LOX IMVI cells assessed as cell growth inhibition incubated for 48 hrs by sulforhodamine B assay; assay type: functional; procedure, shortened: as §1
[30] = system: MDA-MB-435; experiment: Anticancer activity against human MDA-MB-435 cells assessed as cell growth inhibition incubated for 48 hrs by sulforhodamine B assay; assay type: functional; procedure, shortened: as §2
[31] = system: SK-MEL-28; experiment: Anticancer activity against human SK-MEL-28 cells assessed as cell growth inhibition incubated for 48 hrs by sulforhodamine B assay; assay type: functional; procedure, shortened: as §2
[32] = system: SK-MEL-5; experiment: Anticancer activity against human SK-MEL-5 cells assessed as cell growth inhibition incubated for 48 hrs by sulforhodamine B assay; assay type: functional; procedure, shortened: as §2
[33] = system: UACC-62; experiment: Anticancer activity against human UACC-62 cells assessed as cell growth inhibition incubated for 48 hrs by sulforhodamine B assay; assay type: functional
[34] = system: NCI/ADR-RES; experiment: Anticancer activity against human NCI/ADR-RES cells assessed as cell growth inhibition incubated for 48 hrs by sulforhodamine B assay; assay type: functional; procedure, shortened: as §2
[35] = system: RXF 393; experiment: Anticancer activity against human RXF 393 cells assessed as cell growth inhibition incubated for 48 hrs by sulforhodamine B assay; assay type: functional; procedure, shortened: as §2
[36] = system: SN12C; experiment: Anticancer activity against human SN12C cells assessed as cell growth inhibition incubated for 48 hrs by sulforhodamine B assay; assay type: functional
[37] = system: MDA-MB-231; experiment: Anticancer activity against human MDA-MB-231 cells assessed as cell growth inhibition incubated for 48 hrs by sulforhodamine B assay; assay type: functional; procedure, shortened: as §2
[38] = system: Hs-578T; experiment: Anticancer activity against human Hs-578T cells assessed as cell growth inhibition incubated for 48 hrs by sulforhodamine B assay; assay type: functional; procedure, shortened: as §1
[39] = system: BT-549; experiment: Anticancer activity against human BT-549 cells assessed as cell growth inhibition incubated for 48 hrs by sulforhodamine B assay; assay type: functional; procedure, shortened: as §1
[40] = system: EKVX; experiment: Anticancer activity against human EKVX cells assessed as cell growth inhibition incubated for 48 hrs by sulforhodamine B assay; assay type: functional; procedure, shortened: as §1
[41] = system: CAKI-1; experiment: Anticancer activity against human CAKI-1 cells assessed as cell growth inhibition incubated for 48 hrs by sulforhodamine B assay; assay type: functional; procedure, shortened: as §1

COc1cc(CBr)c(B2OC(C)(C)C(C)(C)O2)c(CBr)c1
Activity [1]: Non-Toxic | inhibition of growth at 10 µM [2]: < 50% | inhibition of growth at 10 µM [3]: < 50% | inhibition of growth at 10 µM [4]: < 50% | inhibition of growth at 10 µM [5]: < 50% | inhibition of growth at 10 µM [6]: < 50% | inhibition of growth at 10 µM [7]: < 50% | inhibition of growth at 10 µM [8]: < 50% | inhibition of growth at 10 µM [9]: < 50% | inhibition of growth at 10 µM [10]: < 50% | inhibition of growth at 10 µM [11]: < 50% | inhibition of growth at 10 µM [12]: < 50% | inhibition of growth at 10 µM [13]: < 50% | inhibition of growth at 10 µM [14]: < 50% | inhibition of growth at 10 µM [15]: < 50% | inhibition of growth at 10 µM [16]: < 50% | inhibition of growth at 10 µM [17]: < 50% | inhibition of growth at 10 µM [18]: < 50% | inhibition of growth at 10 µM [19]: < 50% | GI50 [20]: 2000 nM | GI50 [21]: 2000 nM | GI50 [22]: 2000 nM | GI50 [23]: 2000 nM | GI50 [24]: 2000 nM | GI50 [25]: 2000 nM | GI50 [26]: 2000 nM | GI50 [27]: 2000 nM | GI50 [28]: 2000 nM | GI50 [29]: 2000 nM | GI50 [30]: 2000 nM | GI50 [31]: 2000 nM | GI50 [32]: 2000 nM | GI50 [33]: 2000 nM | GI50 [34]: 2000 nM | GI50 [35]: 2000 nM | GI50 [36]: 2000 nM | GI50 [37]: 2000 nM | GI50 [38]: 2000 nM | GI50 [39]: 2000 nM | GI50 [40]: 2000 nM | GI50 [41]: 2000 nM
